Measurements from the EternaBench riboswitch data.

Test system: MS2 coat protein
Assay: apparent Kd, MS2 coat protein; higher = weaker binding; RNA-MaP array; FMN 200 µM where present
In short: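 Stalled E. coli RNA polymerase transcribed the designs on Illumina sequencing-chip clusters. SNAP-549-labelled MS2 coat protein was titrated from 0.7 or 1.5 nM, doubling to 3 µM, without and then with constant ligand, in 100 mM Tris-HCl pH 7.5, 80 mM KCl, 4 mM MgCl2, BSA, DTT, yeast tRNA and Tween-20. Per-cluster binding curves were fitted to green signal normalised to red-channel RNA signal and control-cluster median Fmax. The apparent Kd is the median of the filtered fits.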

[1] = designed as: ON switch for flavin mononucleotide, no ligand
[2] = ligand present: flavin mononucleotide, designed as: ON switch for flavin mononucleotide
[3] = designed as: OFF switch for flavin mononucleotide, no ligand
[4] = ligand present: flavin mononucleotide, designed as: OFF switch for flavin mononucleotide

Row | Sequence | apparent Kd [1] | apparent Kd [2] | apparent Kd [3] | apparent Kd [4]
1 | AAUAGGCUCGCGCAGGAUAUGGAUCAUUCCACAUGAGGAUCACCCAUGUUAAGGAGCCCUUGCAUCCAGAAGGGUGUUGGUCUUU | 35.7 nM | 13.1 nM |  | 
2 | GACUUGGCUACAUGAGGAUCACCCAUGUUUGACUGGAUCGAUUAGGAUAUAGUGAUAUGCAACAAUUAGAAGGGAUGUUUACGG | 52.9 nM | 42.2 nM |  | 
3 | GCAGAUCAAGUGAGGAUAUCGUCUACCUCGGUAGUCGAGAAGGCACAUGAGGAUCACCCAUGUGAUUGAUCUGC |  |  | 18.5 nM | 25.9 nM
4 | AGUCGGCGAGGAUAUACAUGAGGAUCACCCAUGUGAUAGAGUGCACGCGUACGUGUACGUAGAAGGCGCUGACA |  |  | 11.9 nM | 37.7 nM
5 | CAGCUGAAAGUCAGGAUAUCUAGAGCUGCGGCUCUAGAGAAGGGACAUGAGGAUCACCCAUGUCACUCCAGCUG |  |  | 16.4 nM | 18.3 nM
6 | GGAAGGUGAGGAUAUACAAUGACGGAAACGUCAGGUGAGAGACAUGAGGAUCACCCAUGUAGAAGGCACGGAGA |  |  | 73.7 nM | 730 nM
7 | CUCGUGUAAGGAUAUGCGGGCGGGCGCGUUUGUGUUUGUUUGUAGAAGGUACAUGAGGAUCACCCAUGUACUGG |  |  | 25.5 nM | 57.4 nM
8 | GCACAUGGCAUAGGAUAUAGAACGAUAGUUGAAAUAGAUUGUUGGAAUUUACUAGAAGGAUGAGACAUGAGGAUCACCCAUGUA | 34.9 nM | 28.6 nM |  | 
9 | GGGUACAUCGGAGGAUAUGAUGUAAAUACAUGAGGAUCACCCAUGUCGAUGGAGACAUCGGAGAUUGAGAAGGCCGAUGUACCG | 88.2 nM | 32.2 nM |  | 
10 | UGGUACUAGGGAGGAUAUGGGAAGAUACAUGAGGAUCACCCAUGUUUAAGACUGCCGAGAGGCAACUAGAAGGCCCUAGUACCU | 624 nM | 27.4 nM |  | 
11 | GAAAAGGUAGGAUAUACGAAAAAAAAGGGUAGAAAAAAAGCACAUGAGGAUCACCCAUGUAGAAGGACCAAAAG |  |  | 36.7 nM | 132 nM
12 | AAGAAGUAAGGAUAUGGCCGGGUCCCUGGGUUUGGACCCGGCUAGAAGGUACAUGAGGAUCACCCAUGUAAGAA |  |  | 14.7 nM | 15.4 nM
13 | AUCAGCUCGUCAGGAUAUACGUUACUGCGUCAGCAGUGUGGUAAGAUCACAUGAGGAUCACCCAUGUAGAAGGGACGAGCUGAU |  |  | 61.8 nM | 653 nM
14 | AAAUUCUGAGGAUAUCGAUGUUUGUACAUGAGGAUCACCCAUGUCCUUUUUAUUUAAUCCCGAGAAGGCAGUGUAU |  |  | 29 nM | 25.8 nM
15 | GAAGCACACAUUAACAUGAGGAUCACCCAUGUCAAAAGACGUGAGGAUAUGGAUCUGAAGAAGAUCCAGAAGGCACUGUGCUAA | 8.83 nM | 6 nM |  | 
16 | UCAUUUAAUACAGGAUAUGUUAUUAUACAGUUGUUUGGUUAUUACAUUAUAACAGAAGGGUAGAACAUGAGGAUCACCCAUGUA | 179 nM | 79.4 nM |  | 
17 | GAAUCGAAAAUACGAGCAUGUACACAGGAUAUCCCGUGACAUGAGGAUCACCCAUGUAACACAUUGGAGAAGGGUGUUCACGUA | 153 nM | 14.8 nM |  | 
18 | CAGUCUACAGGAUAUACAUGAGGAUCACCCAUGUUUAUCAACUUUCAGUAAUCCAUAUGUAGAAGGGUAGACUG |  |  | 23.9 nM | 79.1 nM
19 | UUGUGGGAGACAGGAUAUGUACGGAAGGUCCACGUACAUGAGGAUCACCCAUGUCCAGGCUUCAGACAGAAGGGUCACCAGGUG | 595 nM | 45.4 nM |  | 
20 | GUUUGAUGAGGAUAUCGAGGUUAGUACAUGAGGAUCACCCAUGUUAUCCAGGUGUCGGUUCGAGAAGGUAUUGGAC |  |  | 18.4 nM | 38.1 nM
21 | CUGGUGUCAGGAUAUGCAUAGCAGUGACCGAAACCCGGUCAGCAGAAGGGACAUGAGGAUCACCCAUGUUAAUA |  |  | 23 nM | 64.1 nM
22 | AGAUUUGUACAUGAGGAUCACCCAUGUUAAUAGGUGGUUGUCAGAAGGCAUUGAUAGAGUUUUAAUGAGGAUAUGAAUUUACAG | 1000 nM | 553 nM |  | 
23 | CUGAUGUGAGGAUAUCAACGCCAUGUCUUUGACAUGGCGCAUGAGAAGGCACAUGAGGAUCACCCAUGUACUUC |  |  | 23.3 nM | 125 nM
24 | GCAUGCAAGUAGAAGGACGGAUAUUUUGAAAACGUAGGAUAUACAGAAUCAUAUCCACAAGGUUACAUGAGGAUCACCCAUGUA |  |  | 8.19 nM | 8.08 nM
25 | CGAUAUUAUGCAGGAUAUCUUUCUUGAAUGAGGAGAGAAGGGCAUAGGGAGACAUAAGCCUUAUUACAUGAGGAUCACCCAUGU |  |  | 10.9 nM | 9.5 nM
26 | GUAUGUUAUGAGGAUAUCGGUGAACAUACACAUCGAGAAGGCAUGACAUGAGGAUCACCCAUGUCAAGGAUGAC |  |  | 27.4 nM | 57.8 nM
27 | GUCAGCUCGUGAGGAUAUACGACACUGCUUCGGCAGUGUAUUAAGAUCACAUGAGGAUCACCCAUGUAGAAGGCACGAGCUGAU |  |  | 8.64 nM | 145 nM
